{"source": "ChEMBL document CHEMBL3739335", "about": "“Phosphonooxymethyl Prodrug of Triptolide: Synthesis, Physicochemical Characterization, and Efficacy in Human Colon Adenocarcinoma and Ovarian Cancer Xenografts” (J Med Chem, 2015)", "key": {"[1]": {"assay": "Chemical stability of the compound in buffer assessed as pseudo-first-order rate constant at 50 degC at pH 7.4 by Arrhenius plot analysis", "format": "physicochemical"}, "[2]": {"assay": "Chemical stability of the compound in buffer assessed as pseudo-first-order rate constant at 25 degC at pH 7.4 by Arrhenius plot analysis", "format": "physicochemical", "in_short": "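Pseudo-first-order kobsd at each temperature was fitted to an Arrhenius plot, which was extrapolated to 25 and 4 °C. t1/2 and t90 (time for 10% loss) were calculated from the extrapolated kobsd.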"}, "[3]": {"assay": "Stability of the compound in simulated intestinal fluid assessed as compound remaining at pH 7.5 after 1 hr by HPLC analysis", "format": "ADME", "details": "read-out: Stability", "in_short": "(§1)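 Drug incubated in simulated gastric fluid or simulated intestinal fluid and sampled at 0, 1, 2, 4, 8 and 24 h. Percent remaining was measured by reversed-phase C18 HPLC with photodiode-array detection, using a 20-min gradient of 10–70% acetonitrile against 10 mM sodium phosphate buffer at pH 7.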"}, "[4]": {"assay": "Chemical stability of the compound in buffer assessed as compound remaining at pH 4 after 2 hrs by HPLC analysis", "format": "physicochemical", "details": "read-out: Stability"}, "[5]": {"assay": "Stability of the compound in simulated intestinal fluid assessed as compound remaining at pH 7.5 after 24 hrs by HPLC analysis", "format": "ADME", "details": "read-out: Stability", "in_short": "as §1"}, "[6]": {"assay": "Aqueous solubility of the compound in Tris buffer at pH 7.4 at room temperature by HPLC analysis", "format": "physicochemical", "in_short": "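About 5 mg solid was added to Tris buffer pH 7.4 in triplicate to saturation, then sonicated and vortexed. Samples were shaken at 25 °C for 24 h. Excess solid was removed by centrifugation and filtration, and the diluted filtrate was quantified by reverse-phase C18 HPLC with photodiode array detection, using an acetonitrile/10 mM sodium phosphate pH 7 gradient.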"}, "alkaline phosphatase": {"target": "T1, alkaline phosphatase (Bos taurus, UniProt P09487)", "T1 sequence (P09487 whole entry)": "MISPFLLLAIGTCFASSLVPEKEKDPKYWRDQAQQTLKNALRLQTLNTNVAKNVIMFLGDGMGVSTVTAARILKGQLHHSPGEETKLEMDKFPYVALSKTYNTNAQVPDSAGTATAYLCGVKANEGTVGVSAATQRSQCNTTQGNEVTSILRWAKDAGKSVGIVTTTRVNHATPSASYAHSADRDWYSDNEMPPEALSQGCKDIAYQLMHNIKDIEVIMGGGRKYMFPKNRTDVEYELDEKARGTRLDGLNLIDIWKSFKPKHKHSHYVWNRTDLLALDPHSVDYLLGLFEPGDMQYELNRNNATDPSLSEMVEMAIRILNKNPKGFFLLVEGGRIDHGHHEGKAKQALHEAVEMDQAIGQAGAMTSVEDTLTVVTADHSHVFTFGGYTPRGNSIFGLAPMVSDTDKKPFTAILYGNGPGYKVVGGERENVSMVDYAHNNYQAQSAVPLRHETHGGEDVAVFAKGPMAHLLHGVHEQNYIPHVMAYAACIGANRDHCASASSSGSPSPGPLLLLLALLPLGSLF", "assay": "Half life of the compound in glycine buffer assessed as bovine intestinal mucosal alkaline phosphatase-mediated compound degradation at pH 9.8", "format": "ADME", "details": "cattle", "in_short": "(§2)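 Conversion in glycine buffer pH 9.8 with alkaline phosphatase from bovine intestinal mucosa; loss of compound and formation of triptolide followed, first-order fit for half-life. Control run in same buffer without enzyme for 1 h.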"}, "[7]": {"assay": "Stability of the compound in simulated intestinal fluid assessed as compound remaining at pH 7.5 after 2 hrs by HPLC analysis", "format": "ADME", "details": "read-out: Stability", "in_short": "as §1"}, "[8]": {"assay": "Stability of the compound in simulated intestinal fluid assessed as compound remaining at pH 7.5 after 4 hrs by HPLC analysis", "format": "ADME", "details": "read-out: Stability", "in_short": "as §1"}, "[9]": {"assay": "Chemical stability of the compound in buffer assessed as compound remaining at pH 6 after 2 hrs by HPLC analysis", "format": "physicochemical", "details": "read-out: Stability"}, "[10]": {"assay": "Stability of the compound in simulated gastric fluid assessed as compound remaining after 1 hr by HPLC analysis"}, "[11]": {"assay": "Chemical stability of the compound in buffer assessed as compound remaining at pH 4 after 1 hr by HPLC analysis", "format": "physicochemical", "details": "read-out: Stability"}, "[12]": {"target": "T2, Alkaline phosphatase, tissue-nonspecific isozyme (Bos taurus, UniProt P09487)", "T2 sequence (P09487 whole entry)": "T1 sequence (P09487 whole entry)", "assay": "Prodrug conversion in glycine buffer assessed as bovine intestinal mucosal alkaline phosphatase-mediated triptolide and formaldehyde formation at pH 9.8", "format": "ADME", "details": "cattle, isolated protein"}, "[13]": {"assay": "Chemical stability of the compound in buffer assessed as compound remaining at pH 1 after 4 hrs by HPLC analysis", "format": "physicochemical", "details": "read-out: Stability"}, "Mus musculus [14]": {"test_system": "Mus musculus", "assay": "Toxicity in athymic nude mouse xenografted with human HT-29 cells assessed as skin irritation at 0.9 mg/kg, ip administered 14 days measured post last dose", "format": "organism-based", "details": "in vivo, 336 h"}, "[15]": {"assay": "Stability of the compound in simulated gastric fluid assessed as compound remaining after 4 hrs by HPLC analysis"}, "[16]": {"assay": "Chemical stability of the compound in buffer assessed as compound remaining at pH 6 after 24 hrs by HPLC analysis", "format": "physicochemical", "details": "read-out: Stability"}, "[17]": {"assay": "Stability of the compound in simulated intestinal fluid assessed as compound remaining at pH 7.5 after 8 hrs by HPLC analysis", "format": "ADME", "details": "read-out: Stability", "in_short": "as §1"}, "[18]": {"assay": "Chemical stability of the compound in buffer assessed as compound remaining at pH 7.4 after 8 hrs by HPLC analysis", "format": "physicochemical", "details": "read-out: Stability"}, "Mus musculus [19]": {"test_system": "Mus musculus", "assay": "Toxicity in athymic nude mouse xenografted with human A2780 cells assessed as dehydration at 1.2 mg/kg, po administered for 30 days", "format": "organism-based", "details": "in vivo, 720 h", "in_short": "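Female athymic nude mice, 7–9 weeks old, received 2.5 × 10^6 A2780 cells subcutaneously in the flank in 50% Matrigel/RPMI 1640. Mice were randomized at a mean tumor volume of 188 mm3, 10 per group. Daily oral gavage in USP saline (0.2 mL) for 30 days, dosed on group-mean body weight. Clinical signs, survival and body weights were recorded.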"}, "[20]": {"assay": "Stability of the compound in glycine buffer at pH 9.8 after 1 hr in absence of bovine intestinal mucosal alkaline phosphatase", "format": "physicochemical", "details": "pH 9.8, 1 h", "in_short": "as §2"}, "Mus musculus [21]": {"test_system": "Mus musculus", "assay": "Toxicity in athymic nude mouse xenografted with human HT-29 cells assessed as mortality at 0.9 mg/kg, ip administered for 4 weeks", "format": "organism-based", "details": "in vivo, 672 h", "in_short": "(§3)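 Female athymic nude mice, 7–9 weeks old, received 1.74 × 10^6 HT-29 cells subcutaneously in the right flank in 50% Matrigel/McCoy's 5A. Randomized at 110 mm3, 10 per group. Intraperitoneal dosing in USP saline (0.2 mL) over a 28-day period on the stated schedule. Body weights were taken twice weekly; clinical signs and survival were recorded.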"}, "[22]": {"assay": "Chemical stability of the compound in buffer assessed as compound remaining at pH 7.4 after 24 hrs by HPLC analysis", "format": "physicochemical", "details": "read-out: Stability"}, "[23]": {"assay": "Stability of the compound in simulated gastric fluid assessed as compound remaining after 8 hrs by HPLC analysis"}, "Mus musculus [24]": {"test_system": "Mus musculus", "assay": "Toxicity in athymic nude mouse xenografted with human HT-29 cells assessed as mortality at 0.9 mg/kg, ip administered for 2 weeks followed by 3 times per week", "format": "organism-based", "details": "in vivo, 336 h", "in_short": "as §3"}, "[25]": {"assay": "Chemical stability of the compound in buffer assessed as compound remaining at pH 9 after 1 hr by HPLC analysis", "format": "physicochemical", "details": "read-out: Stability"}, "[26]": {"assay": "Chemical stability of the compound in buffer assessed as compound remaining at pH 1 after 2 hrs by HPLC analysis", "format": "physicochemical", "details": "read-out: Stability"}}, "data": [{"molecule": "CC(C)[C@]12O[C@H]1[C@@H]1O[C@]13[C@]1(O[C@H]1C[C@H]1C4=C(CC[C@@]13C)C(=O)OC4)[C@@H]2OCOP(=O)([O-])[O-].[Na+].[Na+]", "note": "[MINNELIDE]", "values": [{"measurement": "K", "setting": "[1]", "result": 0.001052, "unit": "h⁻¹"}, {"measurement": "K", "setting": "[2]", "result": 8.6, "unit": "×10⁻⁵ /hr"}, {"measurement": "remaining at 1 h", "setting": "[3]", "result": 100, "unit": "%"}, {"measurement": "remaining at 2 h", "setting": "[4]", "result": 100, "unit": "%"}, {"measurement": "remaining at 24 h", "setting": "[5]", "result": 99, "unit": "%"}, {"measurement": "solubility", "setting": "[6]", "result": 61, "unit": "mg/mL"}, {"measurement": "half-life", "setting": "alkaline phosphatase", "result": 2, "unit": "min"}, {"measurement": "remaining at 2 h", "setting": "[7]", "result": 100, "unit": "%"}, {"measurement": "remaining at 4 h", "setting": "[8]", "result": 100, "unit": "%"}, {"measurement": "remaining at 2 h", "setting": "[9]", "result": 100, "unit": "%"}, {"measurement": "remaining at 1 h", "setting": "[10]", "result": 93, "unit": "%"}, {"measurement": "remaining at 1 h", "setting": "[11]", "result": 100, "unit": "%"}, {"measurement": "Drug metabolism", "setting": "[12]", "result": "metabolite_detected"}, {"measurement": "remaining at 4 h", "setting": "[13]", "result": 62, "unit": "%"}, {"measurement": "Activity", "setting": "Mus musculus [14]", "result": "Toxic"}, {"measurement": "remaining at 4 h", "setting": "[15]", "result": 71, "unit": "%"}, {"measurement": "remaining at 24 h", "setting": "[16]", "result": 99, "unit": "%"}, {"measurement": "remaining at 8 h", "setting": "[17]", "result": 99, "unit": "%"}, {"measurement": "remaining at 8 h", "setting": "[18]", "result": 100, "unit": "%"}, {"measurement": "Activity", "setting": "Mus musculus [19]", "result": "Toxic"}, {"measurement": "Stability", "setting": "[20]", "result": "Stable"}, {"measurement": "Activity", "setting": "Mus musculus [21]", "result": "Toxic"}, {"measurement": "remaining at 24 h", "setting": "[22]", "result": 100, "unit": "%"}, {"measurement": "remaining at 8 h", "setting": "[23]", "result": 47, "unit": "%"}, {"measurement": "Activity", "setting": "Mus musculus [24]", "result": "Toxic"}, {"measurement": "remaining at 1 h", "setting": "[25]", "result": 100, "unit": "%"}, {"measurement": "remaining at 2 h", "setting": "[26]", "result": 79, "unit": "%"}]}]}
